One molecule from ChEMBL document CHEMBL5032510, “Identification of Novel Fused Heteroaromatics-Based MALT1 Inhibitors by High-Throughput Screening to Treat B Cell Lymphoma” (J Med Chem, 2021) can be followed below.

As usually defined, the IC50 is the concentration needed to halve the response being measured. Low readings indicate greater potency in that assay, high ones weaker potency in that assay. The term half-life denotes the time in which the quantity being followed falls by half. Higher therefore signals slow loss. The Cmax is the maximum level reached in the sampled fluid or tissue. By MRT last is commonly meant a mean duration of stay, worked out from the concentration-time curve. As a reminder, the AUC(0-t) is the area under the concentration-time curve up to a stated or last time point. Read a high AUC(0-t) as high exposure. In general, bioavailability refers to the share of a dose that reaches the circulation, judged against a reference dose that is usually intravenous.

For data set [1], the target named is T1, Mucosa-associated lymphoid tissue lymphoma translocation protein 1 (Homo sapiens, UniProt Q9UDY8).
T1 sequence (Q9UDY8 whole entry): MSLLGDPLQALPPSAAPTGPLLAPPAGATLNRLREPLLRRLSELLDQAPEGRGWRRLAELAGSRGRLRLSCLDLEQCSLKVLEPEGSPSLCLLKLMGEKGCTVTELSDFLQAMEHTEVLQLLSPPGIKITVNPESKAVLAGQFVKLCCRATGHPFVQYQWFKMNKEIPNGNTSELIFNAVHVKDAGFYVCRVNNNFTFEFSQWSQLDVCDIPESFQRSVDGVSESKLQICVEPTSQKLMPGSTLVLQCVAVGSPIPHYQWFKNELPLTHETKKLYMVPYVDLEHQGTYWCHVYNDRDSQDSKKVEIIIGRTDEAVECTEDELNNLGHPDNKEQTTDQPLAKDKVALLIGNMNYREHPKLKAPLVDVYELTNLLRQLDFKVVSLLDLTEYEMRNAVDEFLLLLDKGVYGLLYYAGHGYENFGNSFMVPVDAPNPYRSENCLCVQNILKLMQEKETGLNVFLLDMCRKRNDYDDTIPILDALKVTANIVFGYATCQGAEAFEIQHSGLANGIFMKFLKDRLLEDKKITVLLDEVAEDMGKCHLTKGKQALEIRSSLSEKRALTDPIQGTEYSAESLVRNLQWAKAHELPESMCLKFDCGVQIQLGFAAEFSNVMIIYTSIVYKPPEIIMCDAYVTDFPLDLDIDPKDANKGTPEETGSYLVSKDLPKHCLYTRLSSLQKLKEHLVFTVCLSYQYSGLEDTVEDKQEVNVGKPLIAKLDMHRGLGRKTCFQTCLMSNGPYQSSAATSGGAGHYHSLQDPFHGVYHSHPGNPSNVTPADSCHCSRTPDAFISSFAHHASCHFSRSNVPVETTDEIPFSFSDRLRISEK
Put plainly: Inhibition of N-terminal his-tagged GCN4 leucine zipper fused human MALT1 […] expressed in Escherichia coli using Ac-LVSR-AMC as substrate by HTS assay.

Data set [2] relates to OCI-Ly1. Put plainly: Induction of apoptosis in human OCI-Ly1 cells assessed as dead cells at 2 uM measured after 24 hrs by Annexin V-FITC/ Propidium iodide staining based flow cytometry (reference value: 0.365%). Type of data set: functional. Background: Flow cytometry measures light scatter and fluorescence of single cells or particles in a stream.
The nature of data set [3]: Toxicity in NCG mouse xenografted with human TMD8 cells assessed as body weight loss at 30 mg/kg/day, ip measured for 13 days. To be noted: in vivo, 312 h. (In general: In xenograft studies the graft and the host belong to different species.)
The nature of data set [4]: Half life in CD-1 mouse at 1 mg/kg, ip by LC-MS/MS analysis. It counts as ADME, organism-based. To be noted: in vivo. The method, boiled down: (§1)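 Compound formulated in 5% DMSO + 5% Tween-80 in 90% saline and given to male ICR (CD-1) mice (n = 9) at 10 mg/kg po, 1 mg/kg ip or 1 mg/kg iv. Blood was drawn via the jugular vein at set time points and held on ice. Plasma was separated by centrifugation and stored at −80 °C before PK parameters were derived.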

Data set [5] can be described thus: Half life in CD-1 mouse at 10 mg/kg, po by LC-MS/MS analysis. Type of data set: ADME, organism-based. As to conditions: in vivo. The method, boiled down: as §1
A short description of data set [6]: Cmax in CD-1 mouse at 10 mg/kg, po by LC-MS/MS analysis. Type of data set: ADME, organism-based. More on the design: route oral, dose 10 mg/kg. To be noted: in vivo. The method, boiled down:
as §1

For data set [7], the system named is TMD8. Put plainly: Induction of apoptosis in human TMD8 cells assessed as late apoptotic cells at 10 uM measured after 24 hrs by Annexin V-FITC/ Propidium iodide staining based flow cytometry (reference value: 2.19%). It counts as functional.
For data set [8], the system named is TMD8. Briefly: Induction of apoptosis in human TMD8 cells assessed as early apoptotic cells at 10 uM measured after 24 hrs by Annexin V-FITC/ Propidium iodide staining based flow cytometry (reference value: 6.97%). It counts as functional.
Data set [9] in a line: Induction of apoptosis in human HBL1 cells assessed as late apoptotic cells at 5 uM measured after 24 hrs by Annexin V-FITC/ Propidium iodide staining based flow cytometry (reference value: 4.77%). It counts as functional.
Data set [10] can be described thus: Half life in CD-1 mouse at 1 mg/kg, iv by LC-MS/MS analysis. It counts as ADME, organism-based. As to conditions: in vivo. In outline:
as §1

The nature of data set [11]: Induction of apoptosis in human HBL1 cells assessed as dead cells at 2 uM measured after 24 hrs by Annexin V-FITC/ Propidium iodide staining based flow cytometry (reference value: 2.32%). It counts as functional.
A short description of data set [12]: MRT (0 to t) in CD-1 mouse at 10 mg/kg, po by LC-MS/MS analysis. To be noted: in vivo. It counts as ADME, organism-based. In outline:
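Male ICR (CD-1) mice (n = 9). Compound formulated in 5% DMSO + 5% Tween-80 in 90% saline and dosed 10 mg/kg po, 1 mg/kg ip or 1 mg/kg iv. Blood drawn from the jugular vein at set time points and held on ice. Plasma separated by centrifugation and stored at −80 °C before parameter derivation.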

Data set [13] has as its system OCI-Ly1. Put plainly: Induction of apoptosis in human OCI-Ly1 cells assessed as late apoptotic cells at 10 uM measured after 24 hrs by Annexin V-FITC/ Propidium iodide staining based flow cytometry (reference value: 0.548%). Type of data set: functional.
Data set [14] can be described thus: Toxicity in NCG mouse xenografted with human TMD8 cells assessed as emaciation at 30 mg/kg/day, ip measured for 13 days. As to conditions: in vivo, 312 h.
A short description of data set [15]: Toxicity in NCG mouse xenografted with human TMD8 cells assessed as diarrhea at 30 mg/kg/day, ip measured for 13 days. As to conditions: in vivo, 312 h.
Data set [16] has as its system TMD8. Put plainly: Induction of apoptosis in human TMD8 cells assessed as early apoptotic cells at 5 uM measured after 24 hrs by Annexin V-FITC/ Propidium iodide staining based flow cytometry (reference value: 6.97%). Type of data set: functional.
Data set [17] is described as follows: Induction of apoptosis in human HBL1 cells assessed as late apoptotic cells at 2 uM measured after 24 hrs by Annexin V-FITC/ Propidium iodide staining based flow cytometry (reference value: 4.77%). Type of data set: functional.
Data set [18] can be described thus: AUC (0 to t) in CD-1 mouse at 1 mg/kg, ip by LC-MS/MS analysis. Type of data set: ADME, organism-based. On the set-up: dose 1 mg/kg. As to conditions: in vivo. The method, boiled down:
as §1

For data set [19], the system named is TMD8. Put plainly: Induction of apoptosis in human TMD8 cells assessed as late apoptotic cells at 5 uM measured after 24 hrs by Annexin V-FITC/ Propidium iodide staining based flow cytometry (reference value: 2.19%). It counts as functional.
Data set [20] is described as follows: Induction of apoptosis in human HBL1 cells assessed as early apoptotic cells at 10 uM measured after 24 hrs by Annexin V-FITC/ Propidium iodide staining based flow cytometry (reference value: 4.85%). Type of data set: functional.
For data set [21], the system named is OCI-Ly1. Briefly: Induction of apoptosis in human OCI-Ly1 cells assessed as early apoptotic cells at 2 uM measured after 24 hrs by Annexin V-FITC/ Propidium iodide staining based flow cytometry (reference value: 1.29%). Type of data set: functional.
Data set [22] is described as follows: Intraperitoneal bioavailability in CD-1 mouse at 1 mg/kg by LC-MS/MS analysis. As to conditions: in vivo, ip.
Data set [23] deals with OCI-Ly1. Briefly: Induction of apoptosis in human OCI-Ly1 cells assessed as early apoptotic cells at 5 uM measured after 24 hrs by Annexin V-FITC/ Propidium iodide staining based flow cytometry (reference value: 1.29%). Type of data set: functional.
Data set [24] deals with TMD8. Briefly: Induction of apoptosis in human TMD8 cells assessed as dead cells at 10 uM measured after 24 hrs by Annexin V-FITC/ Propidium iodide staining based flow cytometry (reference value: 0%). It counts as functional.

For `COc1ccc(OC)c(NC(=O)c2sc(=S)n(-c3ccc(C(F)(F)F)cc3)c2NC(=O)CCl)c1`, inhibition in data set [1] was half-maximal at 5.3 µM (IC50). The Activity is given as 0.011% with OCI-Ly1 [2]; “Non-Toxic” in data set [3]; 42.7% in the data set on TMD8 [7]; 53.1% with TMD8 [8]; 17.3% in data set [9]; 1.94% in data set [11]. In addition, the Activity in the data set on OCI-Ly1 [13] is 1.53%; in data set [14], “Non-Toxic”; in data set [15] it was “Non-Toxic”; with TMD8 [16], 58.9%; in data set [17] it was 5.5%; in the data set on TMD8 [19], 25.7%. Moreover, the Activity in [20] is on record as 57.8%; in the data set on OCI-Ly1 [21], 1.87%; in the data set on OCI-Ly1 [23] it was 1.6%; with TMD8 [24] it was 0.625%. Besides, the half-life is 4.5 h in data set [4], 2.83 h in data set [5] and 4.6 h in data set [10]. In addition, in data set [6], the maximum concentration (Cmax) was 1530 ng/mL. Besides, the mean residence time (MRT last) in [12] turned out to be 5.62 h. In [18], this molecule came in with an AUC(0-t) of 732 ng·h/mL. In [22], this molecule came in with a bioavailability of 72%.
